Reference: ChEMBL document CHEMBL3120121, “Insights on pregnane-X-receptor modulation. Natural and semisynthetic steroids from Theonella marine sponges” (Eur J Med Chem, 2014)

Key:
Assay type in all cases: cell-based; call rule not given here
[1] = target: T1, Nuclear receptor subfamily 1 group I member 2 (Homo sapiens, UniProt O75469); assay: Antagonist activity at human full-length PXR transfected in human HepG2 cells co-transfected with pSG5-RXR assessed as reversal of rifaximin-induced transactivation at 50 uM after 18 hrs by luciferase reporter gene assay; conditions: hepg2, 18 h
T1 sequence (O75469 whole entry): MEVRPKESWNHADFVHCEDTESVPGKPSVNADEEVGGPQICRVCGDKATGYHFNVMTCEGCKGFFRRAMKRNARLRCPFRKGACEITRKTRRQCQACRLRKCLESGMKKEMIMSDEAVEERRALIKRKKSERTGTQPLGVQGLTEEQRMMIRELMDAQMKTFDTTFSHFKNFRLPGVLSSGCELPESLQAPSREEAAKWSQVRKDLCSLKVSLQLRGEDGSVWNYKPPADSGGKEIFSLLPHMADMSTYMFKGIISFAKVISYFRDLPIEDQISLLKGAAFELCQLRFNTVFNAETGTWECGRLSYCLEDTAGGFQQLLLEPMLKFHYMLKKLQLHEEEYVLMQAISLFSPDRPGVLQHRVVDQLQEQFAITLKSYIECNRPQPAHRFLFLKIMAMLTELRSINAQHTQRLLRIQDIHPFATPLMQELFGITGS
Procedure, shortened: (§1)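 HepG2 cells cotransfected with pSG5-hPXRT1, pSG5-RXR, pCMV-βgal and pGL3(henance)PXRE reporter. At 24 h post-transfection, primed 18 h with compound at 50 plus rifaximin at 10 (antagonist mode). Luciferase luminescence measured in lysates and normalized to β-galactosidase activity. Significance p < 0.05 vs rifaximin.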

[2] = target: T1, Nuclear receptor subfamily 1 group I member 2; assay: Partial agonist activity at human full-length PXR transfected in human HepG2 cells co-transfected with RXR assessed as reversal of rifaximin-induced transactivation at 50 uM after 18 hrs by luciferase reporter gene assay; conditions: hepg2, 18 h; procedure, shortened: as §1
[3] = target: T1, Nuclear receptor subfamily 1 group I member 2; assay: Antagonist activity at human full-length PXR transfected in human HepG2 cells co-transfected with pSG5-RXR assessed as reversal of rifaximin-induced transactivation at 10 to 25 uM after 18 hrs by luciferase reporter gene assay; conditions: hepg2, 18 h
Procedure, shortened: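 Dose–response antagonism test in a luciferase reporter assay: transfected HepG2 cells received compound at 10, 25 or 50 together with rifaximin 10 to assess reversal of rifaximin-driven PXR transactivation.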

[4] = target: T1, Nuclear receptor subfamily 1 group I member 2; assay: Agonist activity at human full-length PXR transfected in human HepG2 cells co-transfected with pSG5-RXR assessed as induction of transactivation by dual-luciferase reporter gene assay; conditions: for Activity: human, hepg2
Procedure, shortened: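 HepG2 cells grown at 37 °C in MEM with Earle's salts, 10% FBS, 1% L-glutamine, 1% penicillin/streptomycin, seeded at 5 × 10^4 cells/well. Cotransfected with pSG5-hPXRT1, pSG5-RXR, pGL4.70-Renilla and pGL3(henance)PXRE reporter. Treated with rising concentrations (1, 10, 50) with rifaximin as positive control. Dual-luciferase readout; firefly RLU divided by Renilla RLU; EC50 from concentration–response curve.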

Activity [1] | Activity [2] | Activity [3] | EC50 [4] | Activity [4] | Structure (SMILES)
Active | Active | Not Active |  |  | CC(C)[C@H](C)CC[C@@H](C)[C@H]1CCC2=C3CC[C@H]4[C@@H](C)[C@@H](O)CC[C@]4(C)[C@H]3CC[C@@]21C
 | Active |  | 18 µM | Dose-dependent effect | CC(C)[C@H](C)CC[C@@H](C)[C@H]1CCC2=C3CC[C@H]4[C@H](C)[C@H](O)CC[C@]4(C)[C@H]3CC[C@@]21C
 | Active |  | 21 µM | Dose-dependent effect | C=C1[C@@H](O)CC[C@@]2(C)[C@H]1CCC1=C3CC[C@H]([C@H](C)CCC=C(C)C)[C@@]3(C)CC[C@@H]12
